TRPML3 ag = human TRPML3 channel agonists, primary screen, cell-based, HEK293 TRPML3-YFP, Fluo-8 calcium fluorescence, 3 µM; activation, % at 3 µM; hit rate 0.29% among 220,000; 100% = the carbachol control signal; Mucolipin-3 (Homo sapiens), Q8TDD5;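 active means activation above its plate's cutoff, the mean activation of the plate's test wells plus 3 SD, cut at about 12% in these data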;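 further: 0% = DMSO only wells and 100% = carbachol wells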
Target sequence (Q8TDD5 whole entry, looked up): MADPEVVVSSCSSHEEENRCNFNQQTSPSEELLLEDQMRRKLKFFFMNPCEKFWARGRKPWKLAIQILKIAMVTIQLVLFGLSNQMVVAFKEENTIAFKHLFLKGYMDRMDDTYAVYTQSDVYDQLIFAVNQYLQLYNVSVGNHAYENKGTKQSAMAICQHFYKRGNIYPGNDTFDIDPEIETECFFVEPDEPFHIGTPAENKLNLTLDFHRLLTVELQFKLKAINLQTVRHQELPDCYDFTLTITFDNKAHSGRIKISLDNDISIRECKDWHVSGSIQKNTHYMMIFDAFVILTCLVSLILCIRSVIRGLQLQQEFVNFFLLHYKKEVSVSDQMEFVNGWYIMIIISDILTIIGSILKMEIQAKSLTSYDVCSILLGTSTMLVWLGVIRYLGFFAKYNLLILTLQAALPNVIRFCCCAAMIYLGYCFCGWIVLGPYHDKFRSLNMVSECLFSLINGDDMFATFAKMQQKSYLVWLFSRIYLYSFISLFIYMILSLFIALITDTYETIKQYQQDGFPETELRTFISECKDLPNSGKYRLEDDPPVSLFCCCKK
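Test system: HEK293 cells stably carrying human TRPML3-YFP; Doses: single dose, 3 µM final nominal compound, 0.3% DMSO final; Schedule: dye loading 1 h 37 °C then 30 min ambient, 125 s read; Technique: Fluo-8 calcium fluorescence; Benchmarks: high control carbachol 87 µM, low control DMSO.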
CRFR2-BP antag = antagonists of CRF-BP/CRF-R2 complex, primary screen, cell-based, HEK293, calcium dye fluorescence, uHTS | inhibition, % at 11.8 µM | hit rate 0.59% among 350,000 | AID 588475, 2011 | CRF-induced calcium fluorescence;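 active means inhibition of the ligand-induced calcium signal above about 50% at the single tested concentration, limit read from the data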
CRFR2-BP ag = agonists of CRF-BP/CRF-R2 complex, primary screen, cell-based, HEK293, calcium dye fluorescence, uHTS | CRF-binding protein / CRF receptor 2 complex (human) | calcium dye fluorescence (FLIPR); percent of saturating CRF peptide response | activation, % at 13.2 µM | hit rate 0.46% among 350,000;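 active means activation of at least 50%, plus an integration ratio under a set limit after plate pattern correction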;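 further: plate controls were neutral control wells without compound for no effect and CRF at EC100 for full effect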
zfTRPN1 agonist = zebrafish TRPN1 channel agonists, primary screen, cell-based, HEK293, calcium fluorescence | HEK293 zebrafish TRPN1-YFP, Fluo-8 calcium fluorescence; 100% = response to 87 µM carbachol | activation, % at 3 µM | transient receptor potential cation channel N1 (TRPN1/NompC), Danio rerio | hit rate 0.18% among 220,000;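 active means activation above its plate's cutoff, the mean activation of test wells on that plate plus 3 SD, cut at about 19% in these data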;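 further: 0% = DMSO alone and 100% = 87 µM carbachol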
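Material: zebrafish TRPN1-YFP in HEK293 cells; Doses: single test compound dose, 3 µM nominal, 0.3% DMSO; Timing: dye loading 1 h at 37 °C, then 30 min room temperature; Technique: intracellular calcium fluorescence with Fluo-8; Benchmarks: high carbachol 87 µM, low DMSO alone.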
GPR7 antagonist = GPR7 receptor antagonists, primary screen, cell-based, fluorescence, single concentration; Neuropeptides B/W receptor type 1 (Homo sapiens), P48145; GPR7-expressing cells, fluorescence antagonist assay; inhibition, % at 4.4 µM; hit rate 1.1% among 290,000; in the data active means inhibition above about 16%, passing the limit was not always enough;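 further: cells stimulated with the agonist NPW; 0% = agonist with vehicle and 100% = vehicle without agonist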
* hit, by the source's call; nt = not tested or not shown. A selection: hits, their analogues and other compounds. The true share with any hit is near 2%.

SMILES | TRPML3 ag | CRFR2-BP antag | CRFR2-BP ag | zfTRPN1 agonist | GPR7 antagonist
COc1cc(/C=C(\C#N)c2nc3ccc(C)cc3[nH]2)c([N+](=O)[O-])cc1OC | -1 | -70 | 24 | -2 | -2
COc1ccc(-c2c[n+]3c(n2-c2ccccc2)CCCCC3)cc1 | 0 | -12 | -1 | -1 | 2
CCn1c2ccccc2c2cc(NC(=O)C(C)OC(=O)c3ccc(NC(=O)CC#N)cc3)ccc21 (configuration not stated) | nt | 2 | 3 | nt | nt
Nc1ncnc(Nc2ccc(S(N)(=O)=O)cc2)n1 | 1 | -3 | -1 | 1 | -4
COc1ccc(NS(=O)(=O)c2ccc(N3CCOCC3)c(NC(=O)C(C)C)c2)cc1 | 2 | 100* | 2 | 2 | 4
O=c1nc(-c2ccccc2)n(-c2ccc(Cl)cc2)[nH]1 | 1 | 39 | 91* | 0 | -16
CCOCc1c(C(=O)Nc2ccc3nc(N4CCOCC4)sc3c2)oc2ccccc12 | nt | -1 | 0 | nt | nt
CCCCn1c(NC(=O)c2ccc(Br)o2)c(S(=O)(=O)c2ccccc2)c2nc3ccccc3nc21 | 0 | 78* | 17 | 0 | 4
O=C(CNC(=O)C1CCCCC1)Nc1ccc(F)c(Cl)c1 | -1 | 65* | 1 | -1 | -8
O=C(CN1C(=O)NC2(CCCC2)C1=O)c1ccc(Cl)s1 | nt | 54* | -2 | nt | nt
CCCc1cc(=O)[nH]c(SCCc2ccccc2)n1 | nt | 5 | 0 | nt | -16
CCOC(=O)c1oc2cc(O)ccc2c(=O)c1-c1ccccc1OC | 0 | -3 | 0 | 1 | -10
Cc1nnc(NC(=O)CSc2nnc(Cc3ccccc3)n2-c2ccccc2)s1 | 0 | 81* | -3 | 1 | -8
CC1CCCCN1C(=S)NC(=O)c1cc(Br)ccc1Cl (configuration not stated) | nt | -2 | 0 | nt | nt
COc1ccc2c(c1)c(CC(=O)Nc1ccccc1OC)c(C)n2C(=O)c1ccc(Cl)cc1 | 0 | 33 | 2 | 0 | 3
Cc1ccc(S(=O)(=O)c2nnn3c2nc(N2CCCCC2)c2ccccc23)cc1 | 1 | 51* | 2 | -2 | -7
CCOC(=O)/C(C(=O)Nc1ccccc1Cl)=C1/NC(C)(C)Cc2ccccc21 | 0 | -42 | -2 | -1 | -6
O=C1COc2ccc(C(=O)COC(=O)/C=C/c3ccc(Br)o3)cc2N1 | nt | 0 | -1 | nt | nt
COc1ccc(CN(C(=O)c2snc(C(N)=O)c2N)C(C(=O)NC2CCCC2)c2ccc(OC)cc2)cc1 (configuration not stated) | nt | 4 | -1 | nt | 0
CN1CCN(Cc2c(O)ccc3cc(-c4ccccn4)c(=O)oc23)CC1 | 0 | -7 | 63* | 0 | -3
Cc1nnsc1-c1onc(C)c1C(=O)O/N=C/c1ccc(Cl)cc1 | 0 | 125* | 0 | 0 | -4
CCN1C(=O)CC2CCCC1C2 (configuration not stated) | nt | 75* | 1 | nt | nt
COc1ccc(/C=C/C(=O)Nc2ccc(OC)nc2)cc1 | 1 | -12 | -1 | 1 | 0
CN(C)S(=O)(=O)c1cc(NC(=O)COC(=O)CCSc2ccc(Cl)cc2)ccc1Cl | 1 | -5 | 1 | 2 | 21*
O=C(N/N=C/c1c(O)n(-c2ccc(Cl)cn2)c(=O)c2ccccc12)c1ccncc1 | 1 | -68 | 55* | 2 | -7
N#Cc1c(-c2ccccc2)nc(SCc2cccc(Cl)c2)[nH]c1=O | nt | 56* | 5 | nt | -13
CC(=O)N1CCOc2cc(S(=O)(=O)N3CCN(c4ccccc4)CC3)c(Cl)cc21 | nt | 54* | 16 | nt | 5
Cc1cc(C)c(S(=O)(=O)N2CCCC(C(=O)N3CCOCC3)C2)c(C)c1 (configuration not stated) | nt | 2 | -1 | nt | -5

High-throughput results: PubChem BioAssay, several laboratories
